Measurements reported in ChEMBL document CHEMBL1811920, “Chemical constituents of a marine fungus, Arthrinium sacchari” (J Nat Prod, 2011).

Key:
HUVEC = test: Antiangiogenesis activity in HUVEC assessed as inhibition of VEGF-induced cell proliferation after 72 hrs by MTT assay; assay type: functional, cell-based; details: Homo sapiens
Summary of the method: (§1)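 Cells were purchased primary endothelial cells, maintained at 37 C in 5% CO2: HUVECs in EGM-2 Bulletkit medium and HUAECs in EGM-2MV Bulletkit medium. For the assay, 3 103 cells/well were seeded in culture medium for 3 h, then switched to 1% FBS EBM-2 for 21 h. VEGF (1 nM) and compounds were added for 72 h. Proliferation was read with WST-8 at 450 nm. Ki8751, a VEGFR2 kinase inhibitor, was the positive control.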

[1] = Antiangiogenesis activity in HUAEC assessed as inhibition of VEGF-induced cell proliferation after 72 hrs by MTT assay; assay type: functional; details: Homo sapiens; summary of the method: as §1

Work on `C[C@H]1C/C=C/[C@H]2[C@@H]3O[C@]3(C)[C@@H](C)[C@H]3[C@H](Cc4ccccc4)NC(=O)[C@]32OC(=O)O/C=C/[C@@](C)(O)C1=O` [CYTOCHALASIN E] yielded an IC50 (HUVEC) of 0.0114 µM and an IC50 [1] of 0.011 µM.
For `Cc1c(O)cc(O)c2c(=O)oc(CO)c(C)c12` [DECARBOXYHYDROXYCITRINONE], the IC50 (HUVEC) was 7.6 µM and the IC50 [1] was 17.4 µM.
`C=C[C@]1(C)C=C2C(=O)C(O)=C3[C@@](C)(CO)CC[C@@H](O)[C@]3(C)[C@@]2(O)CC1` [LIBERTELLENONE C] gave an IC50 (HUVEC) of 29.7 µM and an IC50 [1] of 68.7 µM.
Molecule `C=C[C@]1(C)C=C2C(=O)C3=C4[C@@](C)(CC[C@@H](O)[C@]4(C)[C@@]2(O)CC1)[C@@H](O)O3` [LIBERTELLENONE E] has an IC50 (HUVEC) of 236 µM and an IC50 [1] of 238 µM.
`C=C[C@]1(C)C=C2C(=O)C3=C4[C@@](C)(CC[C@@H](O)[C@]4(C)[C@@]2(O)CC1)CO3` [LIBERTELLENONE F] gave an IC50 (HUVEC) of 64.1 µM and an IC50 [1] of 97.8 µM.
For `C=C[C@@]1(C)C=C2C(=O)C(O)=C3[C@](C)(C(=O)O)CC[C@@H]4C[C@]34[C@]2(O)C(=O)C1` [MYROCIN A], the IC50 (HUVEC) was 11 µM and the IC50 [1] was 9.2 µM.
For `C=C[C@]1(C)C=C2[C@@H](O)[C@@H]3OC(=O)[C@@]4(C)CC[C@H]5C[C@]5([C@@H]34)[C@@]2(O)C(=O)C1` [MYROCIN D], the IC50 (HUVEC) was 70.8 µM and the IC50 [1] was 277 µM.
